Measurements pooled from the literature.
Cell line: MDA-MB-231
Read-out: cell growth or viability

Compound | test | setting | IC50
Cc1nc(Nc2ncc(C(=O)Nc3c(C)cccc3Cl)s2)cc(N2CCN(CCO)CC2)n1 | MTT | 24 h | 25 µM
C[C@@H]1C[C@@H](c2cccc(Cl)c2)c2c(cc3ccccn23)C(=O)O1 (racemic) | resazurin | 72 h | > 100 µM
CC(C)C[C@H](NC(=O)[C@H](Cc1ccccc1)NC(=O)c1cnccn1)B(O)O | ATP luminescence | – | 0.013 µM
CCOc1ccc(-c2nc3ccccc3[nH]2)cc1 | MTT | 48 h | > 100 µM
Nc1ccn([C@@H]2O[C@H](CO)[C@@H](O)C2(F)F)c(=O)n1 | resazurin | 72 h | 4.5 µM
CCN1CCN(Cc2ccc(Nc3ncc(F)c(-c4cc(F)c5nc(C)n(C(C)C)c5c4)n3)nc2)CC1 | CCK-8 | – | 1.67 µM
O=C(c1cc(Cc2n[nH]c(=O)c3ccccc23)ccc1F)N1CCN(C(=O)C2CC2)CC1 | MTT | 48 h | 246 µM
CCn1c(-c2nnc(NC(=O)c3cc4c([nH]c5ccccc54)c(-c4cc(OC)c(OC)c(OC)c4)n3)s2)cc2ccccc21 | MTT | 72 h | 8.66 µM
C[C@@H]1C[C@@H](c2ccc(Br)cc2)c2c(cc3ccccn23)C(=O)O1 (racemic) | resazurin | 72 h | 22 µM
Clc1ccccc1-c1nc2ccccc2[nH]1 | MTT | 48 h | 50.3 µM
FC(F)(F)c1cccc(Nc2ncnc3ccc(-c4ccc(CN5CCOCC5)cc4)cc23)c1 | MTT | 24 h | 8.56 µM
COc1c(C)c(OS(=O)(=O)c2ccc3ccccc3c2)c(C)c(OS(=O)(=O)c2ccc3ccccc3c2)c1C(=O)/C=C/c1ccccc1 | SRB | 72 h | > 50 µM
CN(C)c1ccc(-c2nc3ccccc3[nH]2)cc1 | MTT | 48 h | 29.1 µM
COc1ccc(-c2nc(C(=O)Nc3nnc(-c4cc5ccccc5[nH]4)s3)cc3c2[nH]c2ccccc23)cc1 | MTT | 72 h | 3.28 µM
Clc1ccc(-c2nc3ccccc3[nH]2)cc1Cl | MTT | 48 h | 9.83 µM
COc1ccc(-c2ccc3ncnc(Nc4cccc(C(F)(F)F)c4)c3c2)cc1 | MTT | 24 h | 6.39 µM
Cc1cc(NS(=O)(=O)c2ccc(NC(=O)COc3ccc(C(C)(C)c4ccccc4)cc3)cc2)nc(C)n1 | MTT | 72 h | 38.9 µM
Cc1ccc2nc(-c3c(F)cccc3Cl)[nH]c2c1 | MTT | 48 h | 34.4 µM
CC(=O)Nc1nc(C)c(-c2csc(Nc3ccccc3)n2)s1 | MTT | 48 h | 12.2 µM
O=C(Nc1nnc(-c2cc3ccccc3[nH]2)s1)c1cc2c([nH]c3ccccc32)c(-c2ccc(Cl)cc2)n1 | MTT | 72 h | 4.45 µM
COc1ccc(Br)cc1/C=C/C(=O)c1ccc(NC(C)=O)cc1 | MTT | 48 h | 3 µM
COc1cccc2c1C(=O)c1c(O)c3c(c(O)c1C2=O)C[C@@](O)(C(=O)CO)C[C@@H]3O[C@H]1C[C@H](N)[C@H](O)[C@H](C)O1 | MTT | – | 4.27 µM
COc1cc([C@@H]2C[C@@H](C)OC(=O)c3cc4ccccn4c32)cc(OC)c1OC (racemic) | resazurin | 72 h | > 100 µM
CN(C)c1ccc2cc(C(=O)N[C@@H](CCCNC(=N)CCl)C(=O)NCc3ccccc3)ccc2c1 | – | 48 h | 7 µM

Compound | test | setting | IC50
Oc1cccc(Nc2ccc3ncnc(Nc4cccc(C(F)(F)F)c4)c3c2)c1 | MTT | 24 h | 3.34 µM
COc1cccc2c1C(=O)c1c(O)c3c(c(O)c1C2=O)C[C@@](O)(C(=O)CO)C[C@@H]3O[C@H]1C[C@H](N)[C@H](O)[C@H](C)O1 | resazurin | 72 h | 0.383 µM
FC(F)(F)c1cccc(Nc2ncnc3ccc(NCc4ccccc4)cc23)c1 | MTT | 24 h | 12.6 µM
COc1cccc2c1C(=O)c1c(O)c3c(c(O)c1C2=O)C[C@@](O)(C(=O)CO)C[C@@H]3O[C@H]1C[C@H](N)[C@H](O)[C@H](C)O1 | MTT | 72 h | 1.48 µM
C=CCNC1=C2C[C@@H](C)C[C@H](OC)[C@H](O)[C@@H](C)/C=C(\C)[C@H](OC(N)=O)[C@@H](OC)/C=C\C=C(/C)C(=O)NC(=CC1=O)C2=O | MTT | – | 0.338 µM
COc1ccc(-c2nc3ccccc3[nH]2)cc1OC | MTT | 48 h | 50.1 µM
Oc1ccc(-c2ccc3ncnc(Nc4cccc(C(F)(F)F)c4)c3c2)cc1 | MTT | 24 h | 3.96 µM
COc1c(C)c(OC)c2c(c1C)OC(c1ccccc1)CC2=O (stereo not drawn) | SRB | 72 h | > 50 µM
C[C@@H]1C[C@@H](c2ccc3c(c2)OCO3)c2c(cc3ccccn23)C(=O)O1 (racemic) | resazurin | 72 h | 29.4 µM
CC(=O)O[C@H]1C(=O)[C@@]2(C)[C@H]([C@H](OC(=O)c3ccccc3)[C@]3(O)C[C@H](OC(=O)[C@H](O)[C@@H](NC(=O)c4ccccc4)c4ccccc4)C(C)=C1C3(C)C)[C@]1(OC(C)=O)CO[C@@H]1C[C@@H]2O | – | 72 h | 0.0051 µM
CC(=O)O[C@H]1C(=O)[C@@]2(C)[C@H]([C@H](OC(=O)c3ccccc3)[C@]3(O)C[C@H](OC(=O)[C@H](O)[C@@H](NC(=O)c4ccccc4)c4ccccc4)C(C)=C1C3(C)C)[C@]1(OC(C)=O)CO[C@@H]1C[C@@H]2O | MTT | 48 h | 1.38 µM
C[C@H]1[C@@H](O)O[C@@H]2O[C@@]3(C)CC[C@H]4[C@H](C)CC[C@@H]1[C@@]24OO3 | CCK-8 | 48 h | > 50 µM
CC(C)CCC[C@@H](C)[C@H]1CC[C@H]2[C@@H]3CC=C4C[C@@H](O)CC[C@]4(C)[C@H]3CC[C@]12C | resazurin | 72 h | > 30 µM
Cc1ccc2nc(-c3ccc([N+](=O)[O-])cc3)n(Cc3ccccc3)c2c1 | MTT | – | 8.11 µM
C[C@H]1O[C@@H](n2cc(F)c(=O)[nH]c2=O)[C@H](O)[C@@H]1O | CCK-8 | 48 h | > 50 µM
COc1ccc(/C=C/C(=O)c2cc(Br)ccc(=O)c2O)cc1 | MTT | 72 h | 26.1 µM
CC(=O)O[C@H]1C(=O)[C@@]2(C)[C@H]([C@H](OC(=O)c3ccccc3)[C@]3(O)C[C@H](OC(=O)[C@H](O)[C@@H](NC(=O)c4ccccc4)c4ccccc4)C(C)=C1C3(C)C)[C@]1(OC(C)=O)CO[C@@H]1C[C@@H]2O | ATP luminescence | 72 h | 0.006 µM
C[C@@H]1C[C@@H](c2cccc(F)c2)c2c(cc3ccccn23)C(=O)O1 (racemic) | resazurin | 72 h | 52.9 µM
O=Cc1ccc(-c2ccc3ncnc(Nc4cccc(C(F)(F)F)c4)c3c2)cc1 | MTT | 24 h | 8.67 µM
COc1cc(/C=C2\SC(=O)NC2=O)ccc1OCc1ccc(Cl)cc1Cl | MTT | 48 h | 25.6 µM
COc1ccnc(Nc2ccc3ncnc(Nc4cccc(C(F)(F)F)c4)c3c2)c1 | MTT | 24 h | 6.62 µM
O=C(CSc1nc2ccc(N=Cc3ccc(Sc4nnnn4-c4ccccc4)o3)cc2s1)N1CCOCC1 | MTT | 72 h | 48.6 µM
CC(=O)CC(=O)[c-]1cccc1.[Fe+2].c1cc[cH-]c1 | MTT | 96 h | 47 µM
COc1nc(SC)nc(OC)c1C(=O)/C=C/[c-]1cccc1.[Fe+2].c1cc[cH-]c1 | MTT | 72 h | 9.3 µM
